Assay [1] deals with Penicillin-binding protein 2x (Streptococcus pneumoniae serotype 4 (strain ATCC BAA-334 / TIGR4), UniProt P14677). Put plainly: (§1) Inhibition of penicillin-resistant Streptococcus pneumoniae 5204 PBP2X preincubated for 4 hrs before addition of substrate (R)-[2-(benzoylamino)propionylsulfanyl]acetic acid. A digest of the protocol: (§2)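 0.6 μM 5204-PBP2x preincubated 4 h at 25 °C with inhibitor in 10 mM sodium phosphate pH 7.0, 70 mM D-alanine, 0.01 mg/mL BSA, 1% DMF, 0.01% Triton X-100. Assays were run in triplicate, and IC50 was fitted from residual activity versus decreasing inhibitor concentrations.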
Chain of Penicillin-binding protein 2x (P14677 whole entry, looked up): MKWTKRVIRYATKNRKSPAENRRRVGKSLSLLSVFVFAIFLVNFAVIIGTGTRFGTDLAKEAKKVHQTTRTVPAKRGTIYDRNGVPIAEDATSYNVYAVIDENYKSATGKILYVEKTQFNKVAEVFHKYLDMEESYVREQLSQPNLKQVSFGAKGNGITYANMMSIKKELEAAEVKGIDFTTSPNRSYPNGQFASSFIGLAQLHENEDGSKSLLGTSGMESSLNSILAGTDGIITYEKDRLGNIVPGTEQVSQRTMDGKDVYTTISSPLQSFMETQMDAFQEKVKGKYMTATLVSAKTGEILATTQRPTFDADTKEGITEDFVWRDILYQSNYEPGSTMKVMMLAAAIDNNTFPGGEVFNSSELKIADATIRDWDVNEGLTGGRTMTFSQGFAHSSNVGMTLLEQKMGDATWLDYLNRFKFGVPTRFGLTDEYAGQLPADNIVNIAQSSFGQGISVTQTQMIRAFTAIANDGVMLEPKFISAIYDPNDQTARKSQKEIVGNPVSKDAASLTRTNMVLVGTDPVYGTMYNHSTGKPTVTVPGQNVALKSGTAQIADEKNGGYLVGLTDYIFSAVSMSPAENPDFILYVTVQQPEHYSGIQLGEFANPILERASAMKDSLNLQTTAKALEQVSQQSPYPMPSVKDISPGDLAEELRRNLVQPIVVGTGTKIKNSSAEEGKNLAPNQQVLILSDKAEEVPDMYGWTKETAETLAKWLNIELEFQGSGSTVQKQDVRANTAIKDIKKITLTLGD

A short description of assay [2]: Inhibition of Streptococcus pneumoniae PBP1B after 60 mins by SDS-PAGE. The conditions noted are these: for pIC50: read-out: IC50. The method, boiled down:
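Test compounds incubated with 0.7 μM PBP1b in 10 mM sodium phosphate pH 7.0 for 60 min at 30 °C. Remaining active enzyme counter-labeled with 10 μM fluorescein-labeled ampicillin for 20 min. Reaction stopped, proteins separated by SDS-PAGE and read by fluorescence imaging with background subtracted.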

Assay [3] has as its target T1, Penicillin-binding protein 2X (Streptococcus pneumoniae R6, UniProt P59676).
T1 sequence (P59676 whole entry): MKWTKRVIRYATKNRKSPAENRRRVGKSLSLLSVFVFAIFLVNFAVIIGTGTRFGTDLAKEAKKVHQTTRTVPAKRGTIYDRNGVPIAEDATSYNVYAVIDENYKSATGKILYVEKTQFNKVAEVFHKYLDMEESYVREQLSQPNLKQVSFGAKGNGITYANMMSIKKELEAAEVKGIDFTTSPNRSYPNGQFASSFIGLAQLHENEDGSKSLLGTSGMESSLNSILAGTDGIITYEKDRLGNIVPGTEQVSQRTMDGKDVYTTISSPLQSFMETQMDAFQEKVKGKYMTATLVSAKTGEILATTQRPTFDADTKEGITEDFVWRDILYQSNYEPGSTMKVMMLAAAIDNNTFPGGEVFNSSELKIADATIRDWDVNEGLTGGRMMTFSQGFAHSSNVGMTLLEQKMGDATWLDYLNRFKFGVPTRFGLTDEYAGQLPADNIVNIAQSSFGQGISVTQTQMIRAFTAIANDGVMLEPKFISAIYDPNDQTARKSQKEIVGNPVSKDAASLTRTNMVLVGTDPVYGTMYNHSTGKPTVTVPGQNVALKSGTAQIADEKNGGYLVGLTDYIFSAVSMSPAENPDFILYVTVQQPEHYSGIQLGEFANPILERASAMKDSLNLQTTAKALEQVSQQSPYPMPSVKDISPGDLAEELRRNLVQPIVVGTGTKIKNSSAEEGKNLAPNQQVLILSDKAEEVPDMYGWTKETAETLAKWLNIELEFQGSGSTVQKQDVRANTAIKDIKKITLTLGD
Put plainly: (§3) Inhibition of penicillin-sensitive Streptococcus pneumoniae R6 PBP2X preincubated for 1 hr before addition of substrate (R)-[2-(benzoylamino)propionylsulfanyl]acetic acid. The method, boiled down: (§4)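 Compounds taken from 100 mM DMF stocks (1% DMF final) and preincubated with 0.09 μM R6-PBP2x in 10 mM sodium phosphate pH 7.0 with 0.01 mg/mL BSA, 60 min, 25 °C. Spontaneous hydrolysis without enzyme measured. Triplicates. IC50 fitted from residual activity versus decreasing inhibitor concentration, with 0.01% Triton X-100.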

The target in assay [4] is T2, Penicillin-binding protein 2x (Streptococcus pneumoniae serotype 4 (strain ATCC BAA-334 / TIGR4)) (UniProt P14677).
T2 sequence (whole entry): T1 sequence (P59676 whole entry) with M385T
The assay can be described thus: Inhibition of penicillin-resistant Streptococcus pneumoniae 5204 PBP2X assessed as residual activity at 100 uM preincubated for 1 hr before addition of substrate (R)-[2-(benzoylamino)propionylsulfanyl]acetic acid.

Assay [5] has as its target T2, Penicillin-binding protein 2x (Streptococcus pneumoniae serotype 4 (strain ATCC BAA-334 / TIGR4)). The assay can be described thus: Inhibition of penicillin-resistant Streptococcus pneumoniae 5204 PBP2X. The method, boiled down: as §2
Assay [6] has the same target. Described as §1. A digest of the protocol: as §2
Assay [7] deals with T3, Penicillin-binding protein 2X (Streptococcus pneumoniae R6) (UniProt P59676).
T3 sequence (whole entry): T1 sequence (P59676 whole entry)
Described as §3. A digest of the protocol:
as §4

Assay [8] has as its system Streptococcus pneumoniae. The assay can be described thus: Antibacterial activity against penicillin-resistant Streptococcus pneumoniae 5259. It is filed as functional.
Assay [9] has as its system Streptococcus pneumoniae. Put plainly: Antibacterial activity against penicillin-resistant Streptococcus pneumoniae SP328. In kind it is functional.
Assay [10] deals with T2, Penicillin-binding protein 2x (Streptococcus pneumoniae serotype 4 (strain ATCC BAA-334 / TIGR4)). The assay can be described thus: Inhibition of penicillin-resistant Streptococcus pneumoniae 5204 PBP2X assessed as residual activity at 200 uM preincubated for 1 hr before addition of substrate (R)-[2-(benzoylamino)propionylsulfanyl]acetic acid.

Residue numbers refer to the chain shown, from its start. pIC50: −log10 of the molar value. In brackets after ≈: the same amount, converted by molar mass. Activity calls are given as the source filed them. Bounds are passed on as bounds.

The term pIC50 denotes the IC50 on a negative log10 scale, so that one unit is a factor of ten. The term MIC denotes the smallest concentration in the dilution series that meets the test's criterion for growth inhibition. The low end stands for a more susceptible organism, the high end for a less susceptible organism.

In the case of `Cc1cc(Cl)ccc1NC(=O)Nc1c(Oc2ccc(Cl)cc2)ccc(Cl)c1S(=O)(=O)O`, the results for the pIC50 in assay [1], in assay [2] and in assay [3] were 4.15, 3.59 and 3.47, respectively. In addition, the Activity in assay [4] worked out at 50%. Also, in assay [5], the outcome was Active.

Take `O=C(Nc1cccc(C(F)(F)F)c1)Nc1c(Oc2ccc(Cl)c(Cl)c2)ccc(Cl)c1S(=O)(=O)O`: the pIC50 is 4.14 in assay [1], 4.06 in [2] and 3.59 in [3]. The Activity in assay [4] stood at 50%. In addition, the result in assay [5] was Active.

For the compound `CC1(C)S[C@@H]2[C@H](NC(=O)Cc3ccccc3)C(=O)N2[C@H]1C(=O)O` [PENICILLIN G], the outcome in assay [6] and in assay [7] was Active. Further, the MIC is 0.19 µg/mL (≈ 0.568 µM) in the assay with Streptococcus pneumoniae [8] and 4 µg/mL (≈ 12 µM) against Streptococcus pneumoniae [9].

`Cc1ccc(Nc2nnc(CSc3ccc(Cl)cc3)s2)c(S(=O)(=O)O)c1`: the pIC50 in [1] was 3.66; in [3], under 3.00. Also, in assay [2], the IC50 entry is listed as “Not Active”. The Activity in assay [10] was determined as 54%. Further, in assay [5], the result was Active.

Take `CO/N=C(\C(=O)N[C@@H]1C(=O)N2C(C(=O)O)=C(COC(C)=O)CS[C@H]12)c1csc(N)n1`: the outcome in assay [6] and in assay [7] was Active.

As to `C[C@H]1COc2c(N3CCN(C)CC3)c(F)cc3c(=O)c(C(=O)O)cn1c23`, the result in [6] and in assay [7] was Active.

The values above are taken from ChEMBL document CHEMBL1155224, “Discovery of new inhibitors of resistant Streptococcus pneumoniae penicillin binding protein (PBP) 2x by structure-based virtual screening” (J Med Chem, 2009).
